# Results: ChEMBL document CHEMBL4184124, “Progress in antischistosomal N,N'-diaryl urea SAR” (Bioorg Med Chem Lett, 2018)
# Calls of active or inactive are those of the source. No cut-off for these calls is given here.
# Tested on: U2OS
# Assay: Cytotoxicity against human U2OS cells
# Type: cell-based
# Details: not given
row,SMILES,IC50 [µM]
1,O=C(Nc1ccc2c(c1)OC(F)(F)O2)Nc1ccc(F)c(C(F)(F)F)c1,> 100
2,O=C(Nc1ccc2c(c1)OC(F)(F)O2)Nc1ccc2c(c1)OC(F)(F)O2,> 100
3,O=C(Nc1ccc(F)c(C(F)(F)F)c1)Nc1ccc(F)c(C(F)(F)F)c1,> 100

# Tested on: not listed separately
# Assay: Half-life in mouse at 46.3 mg/kg, po
# Type: ADME, organism-based
# Details: in vivo
row,half-life [h],SMILES
1,4.7,O=C(Nc1ccc(Cl)c(Cl)c1)Nc1ccc(Cl)c(Cl)c1

# Tested on: not listed separately
# Assay: Plasma concentration in Swiss mouse at 100 mg/kg, po administered as single dose via gavage measured up to 48 hrs by LC-MS analysis
# Type: ADME, organism-based
# Details: not given
# In short: (§1)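 Single 100 mg/kg oral dose given to non-infected male Swiss outbred mice; plasma sampled over 48 h post-dose; n=2 mice per time point, mean values. AUC taken to last measured concentration.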
row,SMILES,concentration at 48 h [µM]
1,O=C(Nc1ccc2c(c1)OC(F)(F)O2)Nc1ccc(F)c(C(F)(F)F)c1,> 5
2,O=C(Nc1ccc2c(c1)OC(F)(F)O2)Nc1ccc2c(c1)OC(F)(F)O2,> 5
3,O=C(Nc1ccc(F)c(C(F)(F)F)c1)Nc1ccc(F)c(C(F)(F)F)c1,> 1

# Tested on: Schistosoma mansoni
# Assay: Antischistosomal activity against newly transformed stage of Schistosoma mansoni measured after 72 hrs by microscopic analysis
# Type: functional, organism-based
# Details: not given
# In short: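 Newly transformed schistosomula were first screened at 10 µM; compounds that killed them were then run as a concentration titration to derive IC50 values.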
row,SMILES,IC50 [µM]
1,O=C(Nc1ccc2c(c1)OC(F)(F)O2)Nc1ccc(F)c(C(F)(F)F)c1,0.21
2,O=C(Nc1ccncc1)Nc1ccc(F)c(C(F)(F)F)c1,5.6
3,O=C(Nc1ccc2c(c1)OC(F)(F)O2)Nc1ccc2c(c1)OC(F)(F)O2,0.26
4,O=C(Nc1ccc(F)c(C(F)(F)F)c1)Nc1ccc(F)c(C(F)(F)F)c1,0.15

# Tested on: HEK293
# Assay: Cytotoxicity against HEK293 cells
# Type: cell-based
# Details: Homo sapiens
row,SMILES,IC50 [µM]
1,O=C(Nc1ccc2c(c1)OC(F)(F)O2)Nc1ccc(F)c(C(F)(F)F)c1,> 100
2,O=C(Nc1ccc2c(c1)OC(F)(F)O2)Nc1ccc2c(c1)OC(F)(F)O2,> 100
3,O=C(Nc1ccc(F)c(C(F)(F)F)c1)Nc1ccc(F)c(C(F)(F)F)c1,> 100

# Tested on: not listed separately
# Assay: Kinetic solubility of the compound in 0.01M HCl at pH 2 by nephelometric method
# Type: physicochemical
# Details: read-out: Kinetic_solubility
# In short: (§2)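 DMSO stocks spiked into pH 6.5 phosphate buffer or 0.01 M HCl (approx. pH 2.0); nephelometry gave a solubility concentration range.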
row,SMILES,solubility kinetic [µg/mL]
1,O=C(Nc1ccc2c(c1)OC(F)(F)O2)Nc1ccc(F)c(C(F)(F)F)c1,< 1.6
2,O=C(Nc1ccncc1)Nc1ccc(F)c(C(F)(F)F)c1,6.3 to 12.5
3,O=C(Nc1ccc2c(c1)OC(F)(F)O2)Nc1ccc2c(c1)OC(F)(F)O2,< 1.6
4,O=C(Nc1ccc(F)c(C(F)(F)F)c1)Nc1ccc(F)c(C(F)(F)F)c1,< 1.6

# Tested on: Schistosoma mansoni
# Assay: Antischistosomal activity against adult stage of Schistosoma mansoni measured after 72 hrs by microscopic analysis
# Type: functional, organism-based
# Details: not given
row,SMILES,IC50 [µM]
1,O=C(Nc1ccc2c(c1)OC(F)(F)O2)Nc1ccc(F)c(C(F)(F)F)c1,0.49
2,O=C(Nc1ccncc1)Nc1ccc(F)c(C(F)(F)F)c1,> 10
3,O=C(Nc1ccc2c(c1)OC(F)(F)O2)Nc1ccc2c(c1)OC(F)(F)O2,0.49
4,O=C(Nc1ccc(F)c(C(F)(F)F)c1)Nc1ccc(F)c(C(F)(F)F)c1,0.19

# Tested on: Schistosoma mansoni
# Assay: Antischistosomal activity against Schistosoma mansoni cercariae infected in NMRI mouse assessed as reduction in worm burden at 100 mg/kg, po administered as single dose via gavage measured after 21 days relative to control
# Type: functional
# Set-up: scale not given: the % may be the effect or the level left
# Details: not given
# In short: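 Infected mice given a single 100 mg/kg oral dose; efficacy read as worm burden reduction (%).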
row,SMILES,Activity [%]
1,O=C(Nc1ccc(Cl)c(Cl)c1)Nc1ccc(Cl)c(Cl)c1,0
2,O=C(Nc1ccc2c(c1)OC(F)(F)O2)Nc1ccc(F)c(C(F)(F)F)c1,0
3,O=C(Nc1ccc2c(c1)OC(F)(F)O2)Nc1ccc2c(c1)OC(F)(F)O2,0
4,O=C(Nc1ccc(F)c(C(F)(F)F)c1)Nc1ccc(F)c(C(F)(F)F)c1,40

# Tested on: Schistosoma mansoni
# Assay: Antischistosomal activity against Schistosoma mansoni infected in NMRI mouse assessed as reduction in worm burden at 400 mg/kg, po administered as single dose measured after 14 days relative to control
# Type: functional
# Set-up: scale not given: the % may be the effect or the level left
# Details: not given
row,SMILES,Activity [%]
1,O=C(Nc1ccc(Cl)c(Cl)c1)Nc1ccc(Cl)c(Cl)c1,53

# Tested on: not listed separately
# Assay: Tmax in Swiss mouse at 100 mg/kg, po administered as single dose via gavage by LC-MS analysis
# Type: ADME, organism-based
# Details: in vivo
# In short: as §1
row,SMILES,Tmax [h]
1,O=C(Nc1ccc(F)c(C(F)(F)F)c1)Nc1ccc(F)c(C(F)(F)F)c1,4

# Tested on: not listed separately
# Assay: Drug uptake in Swiss mouse plasma at 100 mg/kg, po administered as single dose via gavage measured after 2 hrs by LC-MS analysis
# Type: ADME, organism-based
# Details: in vivo
# In short: as §1
row,SMILES,Drug uptake
1,O=C(Nc1ccc(F)c(C(F)(F)F)c1)Nc1ccc(F)c(C(F)(F)F)c1,Active

# Tested on: Schistosoma mansoni
# Assay: Antischistosomal activity against Schistosoma mansoni Liberian cercariae measured after 72 hrs by microscopic analysis
# Type: functional, organism-based
# Details: not given
# In short: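 Newly transformed schistosomula prepared from cercariae, first screened at 10 µM as a gate. Active compounds then went through a concentration titration to derive IC50 values.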
row,IC50 [µM],SMILES
1,0.8,O=C(Nc1ccc(Cl)c(Cl)c1)Nc1ccc(Cl)c(Cl)c1

# Tested on: not listed separately
# Assay: Kinetic solubility of the compound in phosphate buffer at pH 6.5 by nephelometric method
# Type: physicochemical
# Details: read-out: Kinetic_solubility
# In short: as §2
row,SMILES,solubility kinetic [µg/mL]
1,O=C(Nc1ccc2c(c1)OC(F)(F)O2)Nc1ccc(F)c(C(F)(F)F)c1,< 1.6
2,O=C(Nc1ccncc1)Nc1ccc(F)c(C(F)(F)F)c1,6.3 to 12.5
3,O=C(Nc1ccc2c(c1)OC(F)(F)O2)Nc1ccc2c(c1)OC(F)(F)O2,< 1.6

# Tested on: Schistosoma mansoni
# Assay: Antischistosomal activity against newly transformed stage of Schistosoma mansoni assessed as parasite death at 10 uM
# Type: functional, organism-based
# Details: not given
# In short: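 Newly transformed schistosomula exposed at 10 µM as a screen for killing; active compounds then titrated to give IC50.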
row,SMILES,Activity
1,O=C(Nc1ccc2c(c1)OC(F)(F)O2)Nc1ccc(F)c(C(F)(F)F)c1,Active
2,O=C(Nc1ccncc1)Nc1ccc(F)c(C(F)(F)F)c1,Active
3,O=C(Nc1ccc2c(c1)OC(F)(F)O2)Nc1ccc2c(c1)OC(F)(F)O2,Active
4,O=C(Nc1ccc(F)c(C(F)(F)F)c1)Nc1ccc(F)c(C(F)(F)F)c1,Active

# Tested on: not listed separately
# Assay: Cytotoxicity against human HC04 cells
# Type: cell-based
# Details: not given
row,SMILES,IC50 [µM]
1,O=C(Nc1ccc2c(c1)OC(F)(F)O2)Nc1ccc(F)c(C(F)(F)F)c1,> 100
2,O=C(Nc1ccc2c(c1)OC(F)(F)O2)Nc1ccc2c(c1)OC(F)(F)O2,> 100
3,O=C(Nc1ccc(F)c(C(F)(F)F)c1)Nc1ccc(F)c(C(F)(F)F)c1,> 100

# Tested on: not listed separately
# Assay: AUC (0 to last) in Swiss mouse at 100 mg/kg, po administered as single dose via gavage by LC-MS analysis
# Type: ADME, organism-based
# Set-up: dose 100 mg/kg, time 0 - last, route oral
# Details: in vivo
# In short: as §1
row,SMILES,AUC(0-t) [µM·h]
1,O=C(Nc1ccc2c(c1)OC(F)(F)O2)Nc1ccc(F)c(C(F)(F)F)c1,989
2,O=C(Nc1ccc2c(c1)OC(F)(F)O2)Nc1ccc2c(c1)OC(F)(F)O2,679
3,O=C(Nc1ccc(F)c(C(F)(F)F)c1)Nc1ccc(F)c(C(F)(F)F)c1,394

# Tested on: not listed separately
# Assay: Half-life in Swiss mouse at 100 mg/kg, po administered as single dose via gavage by LC-MS analysis
# Type: ADME, organism-based
# Details: in vivo
# In short: as §1
row,SMILES,half-life [h]
1,O=C(Nc1ccc2c(c1)OC(F)(F)O2)Nc1ccc2c(c1)OC(F)(F)O2,13
2,O=C(Nc1ccc(F)c(C(F)(F)F)c1)Nc1ccc(F)c(C(F)(F)F)c1,11

# Tested on: HFF
# Assay: Cytotoxicity against HFF
# Type: cell-based
# Details: Homo sapiens
row,SMILES,IC50 [µM]
1,O=C(Nc1ccc2c(c1)OC(F)(F)O2)Nc1ccc(F)c(C(F)(F)F)c1,67
2,O=C(Nc1ccc2c(c1)OC(F)(F)O2)Nc1ccc2c(c1)OC(F)(F)O2,79
3,O=C(Nc1ccc(F)c(C(F)(F)F)c1)Nc1ccc(F)c(C(F)(F)F)c1,57

# Tested on: not listed separately
# Assay: Cmax in mouse at 46.3 mg/kg, po
# Type: ADME, organism-based
# Set-up: dose 46.3 mg/kg, route oral
# Details: in vivo
row,Cmax [µM],SMILES
1,4.4,O=C(Nc1ccc(Cl)c(Cl)c1)Nc1ccc(Cl)c(Cl)c1

# Tested on: not listed separately
# Assay: Cmax in Swiss mouse at 100 mg/kg, po administered as single dose via gavage by LC-MS analysis
# Type: ADME, organism-based
# Set-up: dose 100 mg/kg, route oral
# Details: in vivo
# In short: as §1
row,SMILES,Cmax [µM]
1,O=C(Nc1ccc2c(c1)OC(F)(F)O2)Nc1ccc(F)c(C(F)(F)F)c1,27
2,O=C(Nc1ccc2c(c1)OC(F)(F)O2)Nc1ccc2c(c1)OC(F)(F)O2,25
3,O=C(Nc1ccc(F)c(C(F)(F)F)c1)Nc1ccc(F)c(C(F)(F)F)c1,31

# Tested on: not listed separately
# Assay: Octanol-[…] partition coefficient, log D of the compound at pH 7.4 by RP-HPLC method
# Details: not given
row,SMILES,chromatographic logD
1,O=C(Nc1ccc2c(c1)OC(F)(F)O2)Nc1ccc(F)c(C(F)(F)F)c1,4.5
2,O=C(Nc1ccncc1)Nc1ccc(F)c(C(F)(F)F)c1,3.2
3,O=C(Nc1ccc2c(c1)OC(F)(F)O2)Nc1ccc2c(c1)OC(F)(F)O2,4.4
4,O=C(Nc1ccc(F)c(C(F)(F)F)c1)Nc1ccc(F)c(C(F)(F)F)c1,4.5

# Tested on: not listed separately
# Assay: Intrinsic clearance in human liver microsomes assessed per mg protein after 60 mins in presence of NADPH generating system
# Type: ADME, microsome
# Details: 1 h
row,SMILES,CLH [µL/min/mg]
1,O=C(Nc1ccc2c(c1)OC(F)(F)O2)Nc1ccc(F)c(C(F)(F)F)c1,< 7
2,O=C(Nc1ccncc1)Nc1ccc(F)c(C(F)(F)F)c1,12
3,O=C(Nc1ccc2c(c1)OC(F)(F)O2)Nc1ccc2c(c1)OC(F)(F)O2,< 7
4,O=C(Nc1ccc(F)c(C(F)(F)F)c1)Nc1ccc(F)c(C(F)(F)F)c1,10

# Tested on: not listed separately
# Assay: Intrinsic clearance in mouse liver microsomes assessed per mg protein after 60 mins in presence of NADPH generating system
# Type: ADME, microsome
# Details: 1 h
row,SMILES,CLH [µL/min/mg]
1,O=C(Nc1ccc2c(c1)OC(F)(F)O2)Nc1ccc(F)c(C(F)(F)F)c1,< 7
2,O=C(Nc1ccncc1)Nc1ccc(F)c(C(F)(F)F)c1,37
3,O=C(Nc1ccc2c(c1)OC(F)(F)O2)Nc1ccc2c(c1)OC(F)(F)O2,12
4,O=C(Nc1ccc(F)c(C(F)(F)F)c1)Nc1ccc(F)c(C(F)(F)F)c1,7
